Measured values as given in ChEMBL document CHEMBL1123248, “Chiral DNA gyrase inhibitors. 1. Synthesis and antimicrobial activity of the enantiomers of 6-fluoro-7-(1-piperazinyl)-1-(2'-trans-phenyl-1'-cyclopropyl)-1, 4-dihydro-4-oxoquinoline-3-carboxylic acid” (1986).
Values after ≈ are worked out from the molar mass of the structure shown.

Legend:
Format in all cases: functional
Acinetobacter [1] = experiment: The compound was tested for its antimicrobial activity against Acinetobacter sp. CMX 669 (A) strain
Summary of the method: (§1)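 MICs were determined by twofold agar dilution on brain-heart infusion agar.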

Streptococcus pyogenes [2] = experiment: The compound was tested for its antimicrobial activity against Streptococcus pyogenes 930 (Sp) strain; summary of the method: as §1
Escherichia coli [3] = experiment: (§2) The compound was tested for its antimicrobial activity against Escherichia coli juhl (Ec) strain.; summary of the method: as §1
Micrococcus luteus [4] = experiment: The compound was tested for its antimicrobial activity against Micrococcus luteus (MI) strain; summary of the method: as §1
Klebsiella aerogenes [5] = experiment: The compound was tested for its antimicrobial activity against Enterobacter aerogenes ATCC 13048 (Ea) strain.
Summary of the method: (§3)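 MIC by twofold serial agar dilution in brain-heart infusion agar.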

Staphylococcus aureus [6] = experiment: The compound was tested for its antimicrobial activity against Staphylococcus aureus ATCC 6538P (Sa(A)) strain; summary of the method: as §1
Klebsiella pneumoniae [7] = experiment: The compound was tested for its antimicrobial activity against Klebsiella pneumoniae 8045 (Kp) strain; summary of the method: as §1
Enterococcus faecium [8] = experiment: The compound was tested for its antimicrobial activity against Streptococcus faecium ATCC 8043 (Sf) strain; summary of the method: as §1
[9] = tested on: Staphylococcus epidermidis; experiment: (§4) The compound was tested for its antimicrobial activity against Staphylococcus epidermidis 3519 (Se) strain; summary of the method: as §3
Escherichia coli [10] = experiment: The compound was tested for inhibition constant against DNA gyrase isolated from Escherichia coli
Pseudomonas aeruginosa [11] = experiment: The compound was tested evaluated for its antimicrobial activity against Pseudomonas aeruginosa A5007 (Pa(5)) strain.; summary of the method: as §1
Micrococcus luteus [12] = experiment: The compound was tested for inhibition constant against DNA gyrase isolated from micrococcus luteus
Pseudomonas aeruginosa [13] = experiment: The compound was tested evaluated for its antimicrobial activity against Pseudomonas aeruginosa ( Pa(K)) strain; summary of the method: as §1
Staphylococcus aureus [14] = experiment: The compound was tested for its antimicrobial activity against Staphylococcus aureus CMX 68613 (Sa) strain.; summary of the method: as §3
Klebsiella aerogenes [15] = experiment: The compound was tested for its antimicrobial activity against Enterobacter aerogenes ATCC 13048 (Ea) strain; summary of the method: as §1
Klebsiella pneumoniae [16] = experiment: microbe, parasite or virus in culture
[17] = tested on: Staphylococcus epidermidis; experiment: The compound was tested for its antimicrobial activity against Staphylococcus epidermidis 3519 (Se) strain.; summary of the method: as §3
Staphylococcus aureus [18] = experiment: The compound was tested for its antimicrobial activity against Staphylococcus aureus CMX 68613 (Sa) strain; summary of the method: as §1
Escherichia coli [19] = experiment: The compound was tested for its antimicrobial activity against Escherichia coli juhl (Ec) strain; summary of the method: as §1
[20] = tested on: Staphylococcus epidermidis; experiment: as §4; summary of the method: as §1; remark: listed apart in the source
Pseudomonas aeruginosa [21] = experiment: The compound was tested evaluated for its antimicrobial activity against Pseudomonas aeruginosa A5007 (Pa(5)) strain; summary of the method: as §3
Acinetobacter [22] = experiment: The compound was tested for its antimicrobial activity against Acinetobacter sp. CMX 669 (A) strain.; summary of the method: as §3
Enterococcus faecium [23] = experiment: The compound was tested for its antimicrobial activity against Streptococcus faecium ATCC 8043 (Sf) strain.; summary of the method: as §3
Escherichia coli [24] = experiment: as §2; summary of the method: as §3; remark: listed apart in the source
Streptococcus pyogenes [25] = experiment: The compound was tested for its antimicrobial activity against Streptococcus pyogenes 930 (Sp) strain.; summary of the method: as §3
Pseudomonas aeruginosa [26] = experiment: The compound was tested evaluated for its antimicrobial activity against Pseudomonas aeruginosa ( Pa(K)) strain.; summary of the method: as §3
[27] = Streptococcus pyogenes, read-out: MIC
[28] = Staphylococcus aureus, ATCC 6538P, read-out: MIC
[29] = Enterococcus faecium, ATCC 8043, read-out: MIC
[30] = Pseudomonas aeruginosa, read-out: MIC
[31] = Klebsiella aerogenes, ATCC 13048, read-out: MIC
[32] = Staphylococcus aureus, read-out: MIC
[33] = Escherichia coli, read-out: MIC

| Structure (SMILES) | MIC (Acinetobacter [1]) [µg/mL] | MIC (Streptococcus pyogenes [2]; [27]) [µg/mL] | MIC (Micrococcus luteus [4]) [µg/mL] | MIC (Klebsiella aerogenes [5]) [µg/mL] | MIC (Staphylococcus aureus [6]; [28]) [µg/mL] | MIC (Klebsiella pneumoniae [7]) [µg/mL] | MIC (Enterococcus faecium [8]; [29]) [µg/mL] | MIC [9] [µg/mL] | Ki (Escherichia coli [10]; Escherichia coli) [µg/mL] | MIC (Pseudomonas aeruginosa [11]) [µg/mL] | Ki (Micrococcus luteus [12]; Micrococcus luteus) [µg/mL] | MIC (Pseudomonas aeruginosa [13]; [30]) [µg/mL] | MIC (Staphylococcus aureus [14]) [µg/mL] | MIC (Klebsiella aerogenes [15]; [31]) [µg/mL] | MIC [17] [µg/mL] | MIC (Staphylococcus aureus [18]; [32]) [µg/mL] | Ki (Micrococcus luteus [12]) [µg/mL] | MIC (Escherichia coli [19]; [33]) [µg/mL] | MIC [20] [µg/mL] | MIC (Pseudomonas aeruginosa [21]) [µg/mL] | further results |
| --- | --- | --- | --- | --- | --- | --- | --- | --- | --- | --- | --- | --- | --- | --- | --- | --- | --- | --- | --- | --- | --- |
| O=C(O)c1cn(C2C[C@@H]2c2ccccc2)c2cc(N3CCNCC3)c(F)cc2c1=O (stereo partly specified) | 6.2 (≈ 15.2 µM) | 0.78 (≈ 1.91 µM) | 0.39 (≈ 0.957 µM) | 12.5 (≈ 30.7 µM) | 0.78 (≈ 1.91 µM) | 3.1 (≈ 7.61 µM) | 1.56 (≈ 3.83 µM) | 1.56 (≈ 3.83 µM) | 12.1 (≈ 29.7 µM) | > 50 | 9.6 (≈ 23.6 µM) | 100 (≈ 245 µM) | 0.78 (≈ 1.91 µM) | – | – | – | – | – | – | – | MIC (Escherichia coli [3]): 12.5 µg/mL (≈ 30.7 µM) |
| O=C(O)c1cn(C2C[C@H]2c2ccccc2)c2cc(N3CCNCC3)c(F)cc2c1=O (stereo in doubt; 5) | 100 (≈ 245 µM) | 3.1 (≈ 7.61 µM) | – | – | 3.1 (≈ 7.61 µM) | – | 6.2 (≈ 15.2 µM) | – | 14.2 (≈ 34.9 µM) | > 100 | – | 100 (≈ 245 µM) | – | 50 (≈ 123 µM) | 3.1 (≈ 7.61 µM) | 3.1 (≈ 7.61 µM) | 38 (≈ 93.3 µM) | 50 (≈ 123 µM) | – | – | MIC (Klebsiella pneumoniae [16]): 12.5 µg/mL (≈ 30.7 µM); MIC (Pseudomonas aeruginosa [13]): 100 µg/mL (≈ 245 µM) |
| O=C(O)c1cn(C2C[C@H]2c2ccccc2)c2cc(N3CCNCC3)c(F)cc2c1=O (stereo in doubt; 14) | 25 (≈ 61.4 µM) | – | 0.39 (≈ 0.957 µM) | – | – | 6.2 (≈ 15.2 µM) | – | – | – | – | – | – | – | – | – | – | 13.7 (≈ 33.6 µM) | – | 1.56 (≈ 3.83 µM) | > 100 | MIC (Streptococcus pyogenes [2]): 1.56 µg/mL (≈ 3.83 µM); MIC (Klebsiella aerogenes [15]): 50 µg/mL (≈ 123 µM); MIC (Staphylococcus aureus [6]): 1.56 µg/mL (≈ 3.83 µM); MIC (Enterococcus faecium [8]): 3.1 µg/mL (≈ 7.61 µM); MIC (Staphylococcus aureus [18]): 1.56 µg/mL (≈ 3.83 µM); Ki (Escherichia coli [10]): 15.2 µg/mL (≈ 37.3 µM); MIC (Escherichia coli [19]): 25 µg/mL (≈ 61.4 µM) |
| O=C(O)c1cn(C2CC2)c2cc(N3CCNCC3)c(F)cc2c1=O [CIPROFLOXACIN] | 3.1 (≈ 9.36 µM) | 0.39 (≈ 1.18 µM) | 1.56 (≈ 4.71 µM) | – | 0.2 (≈ 0.604 µM) | – | 0.39 (≈ 1.18 µM) | – | 0.9 (≈ 2.72 µM) | – | 38 (≈ 115 µM) | 0.05 (≈ 0.151 µM) | – | 0.05 (≈ 0.151 µM) | – | 0.2 (≈ 0.604 µM) | – | – | 0.2 (≈ 0.604 µM) | 0.1 (≈ 0.302 µM) | – |
| O=C(O)c1cn(-c2ccccc2)c2cc(N3CCNCC3)c(F)cc2c1=O | – | – | – | 0.39 (≈ 1.06 µM) | 0.39 (≈ 1.06 µM) | – | – | – | – | 0.78 (≈ 2.12 µM) | – | – | 0.39 (≈ 1.06 µM) | – | 1.56 (≈ 4.25 µM) | – | – | – | – | – | MIC (Acinetobacter [22]): 0.78 µg/mL (≈ 2.12 µM); MIC (Enterococcus faecium [23]): 12.5 µg/mL (≈ 34 µM); MIC (Escherichia coli [24]): 0.2 µg/mL (≈ 0.544 µM); MIC (Streptococcus pyogenes [25]): 1.56 µg/mL (≈ 4.25 µM); MIC (Pseudomonas aeruginosa [26]): 1.56 µg/mL (≈ 4.25 µM) |
| CCn1cc(C(=O)O)c(=O)c2cc(F)c(N3CCNCC3)cc21 [NORFLOXACIN] | 6.2 (≈ 19.4 µM) | 3.1 (≈ 9.71 µM) | – | 0.2 (≈ 0.626 µM) | 0.78 (≈ 2.44 µM) | 0.1 (≈ 0.313 µM) | 0.78 (≈ 2.44 µM) | 1.56 (≈ 4.89 µM) | 1 (≈ 3.13 µM) | – | 72 (≈ 225 µM) | 0.39 (≈ 1.22 µM) | – | – | – | 0.78 (≈ 2.44 µM) | – | 0.1 (≈ 0.313 µM) | – | 0.39 (≈ 1.22 µM) | – |
